Test results reported in ChEMBL document CHEMBL4390639, “Design, Synthesis, and Biological Evaluation of Novel Allosteric Protein Disulfide Isomerase Inhibitors” (J Med Chem, 2019).
Active and inactive are the calls of the source. The calls are words filed in the database; no cut-off is given here.

Columns and labels:
[1] = test system: Protein disulfide-isomerase (Homo sapiens), P07237 [H256A]; assay: Inhibition of recombinant human N-terminal His-tagged PDI H256A mutant expressed in Escherichia coli BL21 (DE3) pLysS at 100 uM measured after 1 hr by ANS dye based fluorescence spectra analysis
U-87 MG [2] = assay: Up regulation of TRIM16L gene expression in human U87MG cells at 16 uM incubated for 4 hrs followed by bromouridine addition during last 30 mins of incubation by TRIzol-reagent based Bru-Seq analysis relative to control; assay type: functional, U-87MG ATCC
U-87 MG [3] = assay: Up regulation of PIR gene expression in human U87MG cells at 16 uM incubated for 4 hrs followed by bromouridine addition during last 30 mins of incubation by TRIzol-reagent based Bru-Seq analysis relative to control; assay type: functional, U-87MG ATCC
In short: (§1)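 U87MG cells exposed to compound or DMSO vehicle for 4 h, with 2 mM bromouridine added for the final 30 min. Total RNA isolated with TRIzol; Bru-labelled nascent RNA captured on anti-BrdU antibody-conjugated magnetic beads and sequenced. Transcript abundance expressed as RPKM relative to DMSO. Experiment performed once.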

U-87 MG [4] = assay: Up regulation of CYYR1-AS1 gene expression in human U87MG cells at 16 uM incubated for 4 hrs followed by bromouridine addition during last 30 mins of incubation by TRIzol-reagent based Bru-Seq analysis relative to control; assay type: functional, U-87MG ATCC; in short: as §1
U-87 MG [5] = assay: Down regulation of H1F0 gene expression in human U87MG cells at 16 uM incubated for 4 hrs followed by bromouridine addition during last 30 mins of incubation by TRIzol-reagent based Bru-Seq analysis relative to control; assay type: functional, U-87MG ATCC
U-87 MG [6] = assay: Down regulation of RAD51 gene expression in human U87MG cells at 16 uM incubated for 4 hrs followed by bromouridine addition during last 30 mins of incubation by TRIzol-reagent based Bru-Seq analysis; assay type: functional, cell-based; conditions: U-87MG ATCC
In short: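 Bru-seq in U87MG cells treated at 16 μM for 4 h; 2 mM bromouridine present during the last 30 min. TRIzol total RNA, then anti-BrdU bead capture of labelled RNA and sequencing. Readout is RPKM traces versus DMSO control. Performed once.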

U-87 MG [7] = assay: Down regulation of cleaved MMP2 expression in human U87MG cells at 10 uM measured after 24 hrs by Western blot analysis; assay type: functional, cell-based; conditions: U-87MG ATCC
U-87 MG [8] = assay: Up regulation of HSPA6 gene expression in human U87MG cells at 10 uM incubated for 4 hrs followed by bromouridine addition during last 30 mins of incubation by TRIzol-reagent based Bru-Seq analysis relative to control; assay type: functional, U-87MG ATCC; in short: as §1
U-87 MG [9] = assay: Up regulation of HSPA1B gene expression in human U87MG cells at 10 uM incubated for 4 hrs followed by bromouridine addition during last 30 mins of incubation by TRIzol-reagent based Bru-Seq analysis relative to control; assay type: functional, U-87MG ATCC; in short: as §1
U-87 MG [10] = assay: Up regulation of TRIB3 gene expression in human U87MG cells at 10 uM incubated for 4 hrs followed by bromouridine addition during last 30 mins of incubation by TRIzol-reagent based Bru-Seq analysis relative to control; assay type: functional, U-87MG ATCC
In short: (§2)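 U87MG cells treated 4 h with test compound (10 or 16 μM, as per line) or DMSO; 2 mM bromouridine added for final 30 min. Total RNA isolated with TRIzol, Bru-labelled nascent RNA captured with anti-BrdU antibody magnetic beads and sequenced; transcript abundance (RPKM) compared with DMSO control. Single experiment.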

U-87 MG [11] = assay: Up regulation of SLC7A11 gene expression in human U87MG cells at 10 uM incubated for 4 hrs followed by bromouridine addition during last 30 mins of incubation by TRIzol-reagent based Bru-Seq analysis relative to control; assay type: functional, U-87MG ATCC; in short: as §2
U-87 MG [12] = assay: Up regulation of NR4A1 gene expression in human U87MG cells at 10 uM incubated for 4 hrs followed by bromouridine addition during last 30 mins of incubation by TRIzol-reagent based Bru-Seq analysis relative to control; assay type: functional, U-87MG ATCC; in short: as §1
U-87 MG [13] = assay: Up regulation of DNAJB1 gene expression in human U87MG cells at 10 uM incubated for 4 hrs followed by bromouridine addition during last 30 mins of incubation by TRIzol-reagent based Bru-Seq analysis relative to control; assay type: functional, U-87MG ATCC; in short: as §1
U-87 MG [14] = assay: Up regulation of ATP6 V0D2 gene expression in human U87MG cells at 10 uM incubated for 4 hrs followed by bromouridine addition during last 30 mins of incubation by TRIzol-reagent based Bru-Seq analysis relative to control; assay type: functional, U-87MG ATCC; in short: as §1
U-87 MG [15] = assay: Up regulation of DEDD2 gene expression in human U87MG cells at 10 uM incubated for 4 hrs followed by bromouridine addition during last 30 mins of incubation by TRIzol-reagent based Bru-Seq analysis relative to control; assay type: functional, U-87MG ATCC; in short: as §1
U-87 MG [16] = assay: Down regulation of LYPD6 gene expression in human U87MG cells at 10 uM incubated for 4 hrs followed by bromouridine addition during last 30 mins of incubation by TRIzol-reagent based Bru-Seq analysis relative to control; assay type: functional, U-87MG ATCC
U-87 MG [17] = assay: Down regulation of ANKRD36B gene expression in human U87MG cells at 10 uM incubated for 4 hrs followed by bromouridine addition during last 30 mins of incubation by TRIzol-reagent based Bru-Seq analysis relative to control; assay type: functional, U-87MG ATCC
U-87 MG [18] = assay: Down regulation of CHSY3 gene expression in human U87MG cells at 10 uM incubated for 4 hrs followed by bromouridine addition during last 30 mins of incubation by TRIzol-reagent based Bru-Seq analysis relative to control; assay type: functional, U-87MG ATCC
U-87 MG [19] = assay: Down regulation of NFIA gene expression in human U87MG cells at 10 uM incubated for 4 hrs followed by bromouridine addition during last 30 mins of incubation by TRIzol-reagent based Bru-Seq analysis relative to control; assay type: functional, U-87MG ATCC
In short: (§3)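 Nascent transcription (Bru-seq) in U87MG cells: treatment at 10 μM for 4 h, with 2 mM bromouridine added for the final 30 min. Total RNA isolated with TRIzol; Bru-labelled RNA captured using anti-BrdU antibody on magnetic beads, then sequenced. Transcript traces reported as RPKM compared with DMSO-treated cells. Single experiment.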

U-87 MG [20] = assay: Down regulation of ANKRD36 gene expression in human U87MG cells at 10 uM incubated for 4 hrs followed by bromouridine addition during last 30 mins of incubation by TRIzol-reagent based Bru-Seq analysis relative to control; assay type: functional, U-87MG ATCC
U-87 MG [21] = assay: Down regulation of FPGT gene expression in human U87MG cells at 10 uM incubated for 4 hrs followed by bromouridine addition during last 30 mins of incubation by TRIzol-reagent based Bru-Seq analysis relative to control; assay type: functional, U-87MG ATCC
U-87 MG [22] = assay: Down regulation of HIST1H2BC gene expression in human U87MG cells at 10 uM incubated for 4 hrs followed by bromouridine addition during last 30 mins of incubation by TRIzol-reagent based Bru-Seq analysis relative to control; assay type: functional, U-87MG ATCC
U-87 MG [23] = assay: Up regulation of NMRAL2P gene expression in human U87MG cells at 10 uM incubated for 4 hrs followed by bromouridine addition during last 30 mins of incubation by TRIzol-reagent based Bru-Seq analysis relative to control; assay type: functional, U-87MG ATCC; in short: as §3
A 172 = assay: Induction of morphological changes in human A172 cells assessed as formation of lipid vesicles around nucleus at 17 uM measured after 48 hrs by Giemsa-staining based microscopic analysis; assay type: functional, cell-based
U-87 MG [24] = assay: Inhibition of colony formation in human U87MG cells assessed as combination index at 1 to 30 uM measured after 24 hrs in presence of arsenic trioxide by crystal violet staining based assay; assay type: functional, U-87MG ATCC

Protein disulfide-isomerase (Homo sapiens), P07237 [H256A], sequence (P07237 whole entry H256A): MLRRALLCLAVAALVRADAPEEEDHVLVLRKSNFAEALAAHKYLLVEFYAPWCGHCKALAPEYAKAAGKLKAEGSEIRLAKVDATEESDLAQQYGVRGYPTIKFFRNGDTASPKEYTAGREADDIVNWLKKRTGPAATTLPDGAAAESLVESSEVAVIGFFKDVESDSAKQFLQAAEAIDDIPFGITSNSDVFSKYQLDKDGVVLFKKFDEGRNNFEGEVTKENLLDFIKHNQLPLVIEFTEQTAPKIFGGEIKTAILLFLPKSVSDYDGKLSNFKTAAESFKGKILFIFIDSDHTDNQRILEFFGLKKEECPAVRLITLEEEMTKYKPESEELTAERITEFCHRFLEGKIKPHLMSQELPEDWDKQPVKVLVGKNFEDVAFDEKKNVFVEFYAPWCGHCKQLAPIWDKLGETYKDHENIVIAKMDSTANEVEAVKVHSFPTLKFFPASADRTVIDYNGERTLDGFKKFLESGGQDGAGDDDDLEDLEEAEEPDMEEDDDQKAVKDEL

In the case of CCCCCN(CCCCC)S(=O)(=O)c1ccc(C(=O)/C=C/c2cccc(O)c2)cc1, the inhibition [1] is reported as “Active”.

In the case of COC(=O)c1cccc(/C=C/C(=O)c2cccc(O)c2)c1, the “fold change (FC)” value (U-87 MG [2]) is reported as 4.9, the “fold change (FC)” value (U-87 MG [3]) is reported as 4.3 and the “fold change (FC)” value (U-87 MG [4]) is reported as 4.3. The “fold change (FC)” value (U-87 MG [5]) was 2.7 and the Activity (U-87 MG [6]) was “Active”.

For O=C(/C=C/c1ccc(-c2cccnc2)cc1)c1cccc(O)c1, the Activity (U-87 MG [7]) was “Active”.

With CCCCCN(CCCCC)S(=O)(=O)c1ccc(C(=O)/C=C/c2cccc(C#N)c2)cc1 the “fold change (FC)” value (U-87 MG [8]) was 464.7, the “fold change (FC)” value (U-87 MG [9]) was 107.2 and the “fold change (FC)” value (U-87 MG [10]) was 34.1. For the same compound, the “fold change (FC)” value (U-87 MG [11]) was 20.8, the “fold change (FC)” value (U-87 MG [12]) was 18.9 and the “fold change (FC)” value (U-87 MG [13]) was 16.9. The “fold change (FC)” value (U-87 MG [14]) was 11.9, the “fold change (FC)” value (U-87 MG [15]) was 11 and the “fold change (FC)” value (U-87 MG [16]) was 3.1. The “fold change (FC)” value (U-87 MG [17]) was 2.8, the “fold change (FC)” value (U-87 MG [18]) was 2.6 and the “fold change (FC)” value (U-87 MG [19]) was 2.4. For the same compound, the “fold change (FC)” value (U-87 MG [20]) was 2.4, the “fold change (FC)” value (U-87 MG [21]) was 2.3 and the “fold change (FC)” value (U-87 MG [22]) was 2.3. For the same compound, the log2FC (U-87 MG [23]) was 2.72.

For N#Cc1cccc(/C=C/C(=O)c2ccc(O)cc2)c1, the Activity (A 172) was “Active” and the CI (U-87 MG [24]) was <1.
